PGC1a acetyl up = raises PGC1a acetylation signal in U2OS cells. U2OS PGC1a acetylation AlphaScreen, overnight. activation, % at 15.6 µM. 350,000 tested, 0.21% active;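 active = every replicate reaching activation of at least 50%, whatever the mean replicate activation; inconclusive = replicates that disagree or another doubt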;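 note: hits raise the AlphaScreen acetylation signal above neutral controls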
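System – flag-PGC1a/GCN5 U2OS cells · Quantity – 7000 U2OS cells per well · Signal – AlphaScreen proximity luminescence, anti-acetyl-lysine antibody · Schedule – overnight compound treatment, 37 °C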
Hep G6PC suppr = PGC-1a acetylation activators affecting G6PC expression in hepatocytes; shares compounds with PGC1a acetyl up; primary mouse hepatocytes, G6PC mRNA qPCR, forskolin; G6PC suppression (normalized activity, % of positive control; higher = more suppression), % at 26 µM; 240 tested, under 10 active;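 active = dose curves showing G6PC suppression whose half-maximal dose is at most twice the top valid dose; inconclusive = flat curves with moderate negative activity, or unreliable fits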;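 note: G6PC expression relative to GAPDH housekeeping gene as delta delta Ct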
Hep PCK1 suppr = PGC-1a acetylation activator altering hepatocyte PCK1 expression; shares compounds with PGC1a acetyl up; primary mouse hepatocytes, PCK1 mRNA qPCR, forskolin-stimulated; PCK1 expression decrease, unspecified at 26 µM; 230 tested, under 10 active;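 active = compounds lowering PCK1 expression whose fitted half-maximal concentration is at most twice the top tested dose; inconclusive = flat fit with moderate opposite-direction effect, or poor fit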;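 note: higher delta delta Ct means lower PCK1 expression so positive values indicate hits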
Hep PGC-1a down = PGC-1a acetylation activators affecting PGC-1a expression in hepatocytes; shares compounds with PGC1a acetyl up; primary mouse hepatocytes, PGC-1a mRNA qPCR, forskolin; top dose 26 µM; max activity (PGC-1a expression decrease), %; 240 tested, under 10 active;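 active = compound lowering PGC-1a expression with fitted half-maximal concentration at most twice its top tested dose; inconclusive = flat curve with moderate opposite-direction effect, or poor fit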
A number is an active result; – = inactive; ? = inconclusive; · = no result given. Only a sample is shown.

SMILES | PGC1a acetyl up | Hep G6PC suppr | Hep PCK1 suppr | Hep PGC-1a down
C=CC(=O)N1C/C(=C/c2ccc(F)cc2)C(=O)/C(=C\c2ccc(F)cc2)C1 | – | · | · | ·
CNC[C@H]1Oc2ccc(NC(=O)CCN3CCOCC3)cc2C(=O)N([C@H](C)CO)C[C@H]1C | – | · | · | ·
Cn1ncc(Cl)c1C(=O)Nc1sc2c(c1C(N)=O)CCC2 | 59 | – | – | –
O=C(NCc1cccnc1)c1ccc(NC(=O)c2ccc(Br)cc2)cc1 | 84 | – | – | –
Nc1c(C(=O)Nc2ccccc2)c2nc3ccccc3nc2n1CCCN1CCOCC1 | 57 | – | – | –
Cc1noc(C)c1S(=O)(=O)Nc1ccc2c(c1)C(=O)N([C@@H](C)CO)C[C@@H](C)[C@@H](CN(C)Cc1ccc3c(c1)OCO3)OCCCC[C@@H](C)O2 | – | – | – | ?
O=C(c1cc(C2CC2)on1)N1CCCC(N2CCN(c3cccc(C(F)(F)F)c3)CC2)C1 (configuration not stated) | – | · | · | ·
CCOc1ccc(N(C)S(=O)(=O)c2cc(-c3cc(C)no3)ccc2C(C)C)cc1 | 65 | · | · | ?
CCn1c(SC/C=C/c2ccccc2)nnc1-c1cccs1 | – | – | – | –
c1ccc(C(c2nnnn2Cc2cccs2)N2CCN(C3CCCC3)CC2)cc1 (configuration not stated) | – | – | – | –
O=C(NCc1cccs1)c1ccc(Cl)c(S(=O)(=O)N2CCCC2)c1 | ? | – | · | ?
O=C1Nc2ccccc2N=C(c2ccccc2)C1N(Cc1ccc(F)cc1)C(=O)c1cccnc1 (configuration not stated) | – | · | · | ·
CS(=O)(=O)N1CCCC(C(=O)NCc2ccccn2)C1 (configuration not stated) | – | · | · | ·
Cc1ccc(-c2ccc3c(c2)O[C@@H](CN(C)C(=O)C2CCCCC2)[C@H](C)CN([C@H](C)CO)S3(=O)=O)cc1 | – | · | · | ·
CCCCCCNC(=O)O[C@@]12CN(S(=O)(=O)c3ccc(C)cc3)C[C@]1(O)Cn1c(=O)n(CCCCCC)c(=O)n1C2 | – | · | · | ·
Cc1ccccc1NC(=O)Nc1ccccc1Br | – | · | · | ·
C[C@H](CO)N1C[C@H](C)[C@@H](CN(C)Cc2cccnc2)Oc2cc(C#CC3CCCCC3)ccc2S1(=O)=O | – | · | · | ·
C[C@H]1CN([C@@H](C)CO)C(=O)c2cc(-c3cccc(C(=O)N(C)C)c3)cnc2O[C@@H]1CN(C)S(=O)(=O)c1ccc(F)cc1 | – | · | · | ·
O=C(C[C@@H]1C=C[C@@H](NC(=O)Nc2ccc(F)cc2)[C@@H](CO)O1)NCCN1CCCC1 | – | · | · | ·
COC(=O)c1cc(S(=O)(=O)N2CCN(c3ccc(C(C)=O)cc3)CC2)c[nH]1 | ? | – | – | –
CCCS(=O)(=O)N1CCCC(C(=O)NCCCOC(C)C)C1 (configuration not stated) | – | · | · | ·
CCCS(=O)(=O)Nc1cccc(-c2nc3cccnc3s2)c1 | ? | – | – | –
Cc1cc(=O)[nH]c(NN)n1 | – | · | · | ·
CC(=O)NC(c1cccc(F)c1)c1nc(-c2cccc(C(C)C)c2)cs1 (configuration not stated) | – | · | · | ·
O=C(O)c1ccc(N=Nc2c(O)[nH]c3ccccc23)cc1 | – | · | · | ·
SMILES | PGC1a acetyl up | Hep G6PC suppr | Hep PCK1 suppr | Hep PGC-1a down
O=C(C(Cc1ccccc1)n1cccc1)N1CCN(c2ccccc2)CC1 (configuration not stated) | ? | – | – | –
Cc1nc2ccccc2n2c(O)c(CC(=O)O)cc12 | – | · | · | ·
CC(C)c1ccc(NC(=O)c2ccc3c(c2)CCN3S(C)(=O)=O)cc1 | – | · | · | ·
CCOC(=O)C1=C(CNCc2ccc(C)cc2)NC(=O)NC1c1cc(C)ccc1C (configuration not stated) | – | · | · | ·
CCCNC(=O)[C@H]1[C@H](CO)[C@H]2Cn3c(ccc(-c4ccccc4)c3=O)[C@H]2N1C(=O)C1CC1 | – | · | · | ·
Cc1ccc2[nH]cc(C(=O)CN3CCN(c4ccccc4F)CC3)c2c1 | – | – | – | –
CN(c1cc2c(c3c1ccn3C)C1CCC2C1)C1CCCCC1 (configuration not stated) | – | · | · | ·
O=C(Cn1c(CN2CCCCC2)nc2ccccc2c1=O)Nc1ccccc1 | – | – | – | –
c1coc(CN(Cc2cccs2)Cc2nnnn2C2CCCCC2)c1 | ? | – | – | ?
Cn1ncc2c(O/N=C(\N)c3ccc(C(F)(F)F)cc3)ncnc21 | – | · | · | ·
Cn1c(CN2CCCC2)nc2cc(NC(=O)COc3ccc(Cl)cc3)ccc21 | – | · | · | ·
C/C(=N\NC(=O)CN1CCCCC1)c1ccccc1O | – | · | · | ·
C#CC(CC)(CC)NC(=O)c1ccc(Br)s1 | – | · | · | ·
Cc1ccc(-c2nc(NC(=O)c3nn(C)cc3[N+](=O)[O-])sc2C)cc1C | – | · | · | ·
O=C(N[C@@H]1CC[C@@H](CCNS(=O)(=O)c2ccccc2Cl)O[C@@H]1CO)c1ccc(F)cc1 | – | · | · | ·
Cc1cc(C(=O)NNS(=O)(=O)c2ccc(F)cc2)nn1C(C)(C)C | 456 | · | – | –
C[C@@H]1CN([C@@H](C)CO)C(=O)c2cc(-c3cccc(C#N)c3)cnc2O[C@H]1CN(C)C(=O)c1ccccn1 | – | · | · | ·
CC(C)(C)C(=O)/C(=C\c1cccc([N+](=O)[O-])c1)n1cncn1 | – | · | · | ·
O=C(OCc1cnc(Cl)s1)c1cccs1 | – | · | · | ·
O=C(C[C@@H]1C=C[C@@H](NC(=O)Nc2ccc(C(F)(F)F)cc2)[C@H](CO)O1)NCc1ccccn1 | – | · | · | ·
C[C@@H]1CN([C@H](C)CO)C(=O)c2cc(/C=C/c3ccccc3)cnc2O[C@@H]1CN(C)Cc1cccnc1 | – | · | · | ·
CC(Oc1ccc(Cl)cc1Cl)c1nc(-c2ccc(NC(=O)c3cccnc3)cc2)no1 (configuration not stated) | 88 | – | – | ?
C[C@H]1CN([C@@H](C)CO)C(=O)CCCn2cc(nn2)CO[C@H]1CN(C)S(=O)(=O)c1ccc(Cl)cc1 | – | · | · | ·
CC(C)(C)c1ccc(OCC(=O)NNC(=O)Nc2ccccc2)cc1 | – | · | · | ·
C[C@@H]1CN([C@H](C)CO)C(=O)CCCn2cc(nn2)CO[C@@H]1CN(C)C(=O)OCc1ccccc1 | – | · | · | ·
SMILES | PGC1a acetyl up | Hep G6PC suppr | Hep PCK1 suppr | Hep PGC-1a down
COc1ccc(C2CC(=O)N(C)c3ccccc3S2)cc1 (configuration not stated) | – | – | – | –
O=C(Nc1ccc2c(c1)OCO2)C1CCN(c2ccc(S(=O)(=O)N3CCOCC3)cc2)CC1 | – | – | – | –
CS(=O)c1nc(-c2ccc(Br)cc2)cc(-c2ccccc2)c1C#N (configuration not stated) | – | · | · | ·
CCn1c(C)c(C)c2cc(C(=O)NCCN3CCOCC3)ccc21 | – | · | · | ·
CN(C)CCCNc1cc(-c2ccccc2)nc2cc(-c3cccc(F)c3)nn12 | ? | – | ? | ?
COc1ccc(CCNC(=O)c2cc(-c3ccco3)on2)cc1OC | 87 | – | – | ?
CCC(CC)C(=O)c1c[nH]c(C(=O)NCc2ccccc2)c1 | ? | – | – | –
CCC(=O)N(CC)c1nc(-c2ccc(OC)cc2)cs1 | – | – | – | –
COC(=O)C(Nc1ccccc1Cl)(c1cc(C)c(O)c(C)c1)C(F)(F)F (configuration not stated) | 69 | – | – | ?
O=C(NCCCN1CCOCC1)c1ccccc1N1C(=O)[C@@H]2Cc3c([nH]c4ccccc34)C(c3ccccc3)N2C1=O (some centres not stated) | 320 | – | – | –
O=C(NCc1ccccc1)C1Cc2c(-c3ccc(Cl)cc3)ccnc2O1 (configuration not stated) | 69 | – | – | –
COc1ccc(S(=O)(=O)Nc2ccc3c(c2)C(=O)N([C@@H](C)CO)C[C@@H](C)[C@H](CN(C)S(=O)(=O)c2ccc(Cl)cc2)OCCCC[C@H](C)O3)cc1 | – | – | – | –
COc1ccc2sc(C)[n+](C)c2c1 | – | · | · | ·
Cc1ccsc1C(=O)Nc1cc(Cl)ccc1-n1cncn1 | – | · | · | ·
CC(C)NC(=O)Nc1ccc2c(c1)C(=O)N([C@@H](C)CO)C[C@@H](C)[C@H](CN(C)Cc1ccc(C(=O)O)cc1)OCCCC[C@H](C)O2 | – | · | · | ·
C[C@@H]1CN([C@H](C)CO)C(=O)c2cc(C3=CCCCC3)cnc2O[C@@H]1CN(C)Cc1ccccc1 | – | · | · | ·
Cc1cc(C)n(C/C=C/Cn2nc(C)cc2C)n1 | – | · | · | ·

Bioassay records (PubChem)
